13 compounds from ChEMBL document CHEMBL1155272, “Nucleoside-5'-monophosphates as prodrugs of adenosine A2A receptor agonists activated by ecto-5'-nucleotidase” (J Med Chem, 2009) can be followed below.

In series [1] the target is Adenosine receptor A2a (Rattus norvegicus, UniProt P30543). Nature of the series: Displacement of [3H]CGS21680 from adenosine A2A receptor in rat brain striatal membrane after 60 mins. The series is classed as cell membranes. On the technique in general: Loss of bound radioactivity is the signal in a displacement assay; it reports binding, not function.
Adenosine receptor A2a, sequence (P30543 whole entry): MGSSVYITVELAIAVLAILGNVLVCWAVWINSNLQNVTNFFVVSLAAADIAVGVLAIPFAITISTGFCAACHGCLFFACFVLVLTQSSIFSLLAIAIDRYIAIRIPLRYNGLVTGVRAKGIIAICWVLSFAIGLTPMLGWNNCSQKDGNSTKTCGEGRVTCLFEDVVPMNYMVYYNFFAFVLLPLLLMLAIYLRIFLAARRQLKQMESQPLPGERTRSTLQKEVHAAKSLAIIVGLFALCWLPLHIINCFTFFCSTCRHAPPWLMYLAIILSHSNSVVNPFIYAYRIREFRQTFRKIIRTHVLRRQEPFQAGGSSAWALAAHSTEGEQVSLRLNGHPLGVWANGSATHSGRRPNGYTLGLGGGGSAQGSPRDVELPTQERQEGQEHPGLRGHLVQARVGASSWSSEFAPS
In series [2] the target is T1, Adenosine receptor A3 (Homo sapiens, UniProt P0DMS8).
T1 sequence (P0DMS8 whole entry): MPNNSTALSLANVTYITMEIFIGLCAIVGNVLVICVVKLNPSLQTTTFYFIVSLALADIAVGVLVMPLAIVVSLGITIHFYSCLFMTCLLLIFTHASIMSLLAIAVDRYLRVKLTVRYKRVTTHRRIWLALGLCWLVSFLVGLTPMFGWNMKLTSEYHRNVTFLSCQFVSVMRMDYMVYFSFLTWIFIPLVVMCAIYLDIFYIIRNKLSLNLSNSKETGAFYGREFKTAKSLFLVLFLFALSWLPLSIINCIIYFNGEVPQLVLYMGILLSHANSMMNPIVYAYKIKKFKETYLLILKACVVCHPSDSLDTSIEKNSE
Nature of the series: Displacement of [3H]PSB-11 from human recombinant adenosine A3 receptor expressed in CHO cells after 60 mins. In kind it is cell-based. A digest of the protocol: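 Membranes from CHO cells expressing human A3 receptor (30–50 μg protein), pretreated 10–15 min with 0.12 IU/mL adenosine deaminase. [3H]PSB-11 1.0 nM, 60 min at rt, 2.5% DMSO final. Six to seven concentrations over 3 log units. At least 2–3 experiments in duplicate.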

For series [3], the target named is T2, Adenosine receptor A1 (Rattus norvegicus, UniProt P25099).
T2 sequence (P25099 whole entry): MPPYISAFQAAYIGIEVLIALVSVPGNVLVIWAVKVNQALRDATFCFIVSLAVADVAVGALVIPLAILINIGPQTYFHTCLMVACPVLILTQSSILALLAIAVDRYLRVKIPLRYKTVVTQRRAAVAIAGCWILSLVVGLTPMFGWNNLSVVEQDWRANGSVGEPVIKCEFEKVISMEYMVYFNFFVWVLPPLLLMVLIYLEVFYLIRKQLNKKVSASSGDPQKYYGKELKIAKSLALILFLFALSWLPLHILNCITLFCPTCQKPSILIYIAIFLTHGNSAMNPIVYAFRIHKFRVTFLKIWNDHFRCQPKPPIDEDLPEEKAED
Nature of the series: Displacement of [3H]CCPA from adenosine A1 receptor in rat brain cortical membrane after 90 mins.

Series [4] is described as follows: Antiinflammatory activity in C57/Bl6 mouse CD4+ T cells assessed as inhibition of anti-CD3/anti-CD28 antibody-stimulated INFgamma production after 18 hrs by ELISA. The conditions noted are these: C57/Bl6, T-cell. In kind it is functional, cell-based. A digest of the protocol: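 Splenic CD4+ T cells from male C57/Bl6 mice (8–12 wk) were isolated by magnetic CD4 beads, resuspended in Panserin 413, and stimulated on plates coated with 0.4 μg/mL anti-CD3 and 2.5 μg/mL anti-CD28 for 18 h, with compound added together with the antibodies. IFN-γ in the supernatant was measured by ELISA, and EC50 was taken from dose-response curves.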
(In general: In an ELISA, binding on a coated surface is turned into a signal by an enzyme label.)

The nature of series [5]: Prodrug stability in C57/Bl6 mouse CD4+ T cells expressing ecto-5'-nucleotidase assessed as compound remaining at 10 mM after 18 hrs by LC/MS analysis. In kind it is ADME, cell-based. The following applies: t-cell, 10000 µM. A digest of the protocol: (§1)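 Splenic CD4+ T cells (wild-type or ecto-5'-NT knockout C57/Bl6), about 4×10^5 cells in 200 μL, were stimulated with anti-CD3/anti-CD28 for 18 h with prodrug at initial 10, 5 or 2.5 mM. Prodrug and released nucleoside in the supernatant were quantified by LC-MS/MS (C18, water/methanol with 2 mM ammonium acetate, ESI negative MRM). Each is expressed as a percentage of the total.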

A short description of series [6]: Prodrug stability in C57/Bl6 mouse CD4+ T cells expressing ecto-5'-nucleotidase assessed as compound remaining at 5 mM after 18 hrs by LC/MS analysis. In kind it is ADME, cell-based. The conditions noted are these: t-cell, 5000 µM. In outline:
as §1

Series [7] in a line: Prodrug stability in C57/Bl6 mouse CD4+ T cells expressing ecto-5'-nucleotidase assessed as compound remaining at 2.5 mM after 18 hrs by LC/MS analysis. In kind it is ADME, cell-based. The conditions noted are these: t-cell, 2500 µM. A digest of the protocol:
as §1

Series [8] can be described thus: Prodrug stability in ecto-5'-nucleotidase knockout C57/Bl6 mouse CD4+ T cells assessed as compound remaining at 10 mM after 18 hrs by LC/MS analysis. The series is classed as ADME, cell-based. The conditions noted are these: t-cell, 10000 µM. A digest of the protocol: as §1
A short description of series [9]: Prodrug stability in ecto-5'-nucleotidase knockout C57/Bl6 mouse CD4+ T cells assessed as compound remaining at 5 mM after 18 hrs by LC/MS analysis. The series is classed as ADME, cell-based. The following applies: t-cell, 5000 µM. A digest of the protocol:
as §1

Series [10] in a line: Prodrug stability in ecto-5'-nucleotidase knockout C57/Bl6 mouse CD4+ T cells assessed as compound remaining at 2.5 mM after 18 hrs by LC/MS analysis. In kind it is ADME, cell-based. The following applies: t-cell, 2500 µM. In outline:
as §1

Series [11] is described as follows: Prodrug stability in C57/Bl6 mouse CD4+ T cells expressing ecto-5'-nucleotidase assessed as formation of 2-(cyclohexylmethylthio)adenosine at 10 mM after 18 hrs by LC/MS analysis. The series is classed as ADME, cell-based. The conditions noted are these: t-cell, 10000 µM, in the assay text read “2-(cyclohexylethylthio)adenosine” for “2-(cyclohexylmethylthio)adenosine”. A digest of the protocol: as §1

Series [12] is described as follows: Prodrug stability in C57/Bl6 mouse CD4+ T cells expressing ecto-5'-nucleotidase assessed as formation of 2-(cyclohexylmethylthio)adenosine at 2.5 mM after 18 hrs by LC/MS analysis. The following applies: t-cell, 2500 µM. The series is classed as ADME, cell-based. In outline:
as §1

Series [13] in a line: Prodrug stability in ecto-5'-nucleotidase knockout C57/Bl6 mouse CD4+ T cells expressing ecto-5'-nucleotidase assessed as formation of 2-(cyclohexylmethylthio)adenosine at 10 mM after 18 hrs by LC/MS analysis. In kind it is ADME, cell-based. The conditions noted are these: t-cell, 10000 µM. A digest of the protocol:
as §1

Series [14] is described as follows: Prodrug stability in ecto-5'-nucleotidase knockout C57/Bl6 mouse CD4+ T cells expressing ecto-5'-nucleotidase assessed as formation of 2-(cyclohexylmethylthio)adenosine at 5 mM after 18 hrs by LC/MS analysis. The conditions noted are these: t-cell, 5000 µM. The series is classed as ADME, cell-based. In outline: as §1
Series [15] is described as follows: Prodrug stability in ecto-5'-nucleotidase knockout C57/Bl6 mouse CD4+ T cells expressing ecto-5'-nucleotidase assessed as formation of 2-(cyclohexylmethylthio)adenosine at 2.5 mM after 18 hrs by LC/MS analysis. The series is classed as ADME, cell-based. The following applies: t-cell, 2500 µM. In outline:
as §1

Series [16] is described as follows: Prodrug stability in C57/Bl6 mouse CD4+ T cells expressing ecto-5'-nucleotidase assessed as formation of 2-(cyclohexylethylthio)adenosine at 5 mM after 18 hrs by LC/MS analysis. The conditions noted are these: t-cell, 5000 µM.

As for `Nc1nc(SCc2ccccc2)nc2c1ncn2[C@@H]1O[C@H](CO)[C@@H](O)[C@H]1O`, the Ki in [1] worked out at 606 nM; in series [2], 120 nM; in series [3], 927 nM.

On to `Nc1nc(SCCC2COCCO2)nc2c1ncn2[C@@H]1O[C@H](CO)[C@@H](O)[C@H]1O` (stereo partly specified), for which the inhibition constant (Ki) in series [1] was found to be 1100 nM; in series [2] it was 1330 nM; in [3], 454 nM.

Regarding `CCCCCCSc1nc(N)c2ncn([C@@H]3O[C@H](CO)[C@@H](O)[C@H]3O)c2n1`, the figures for the Ki in series [1], in series [2] and in [3] were 542 nM, 2320 nM and 256 nM, respectively.

Take `Nc1nc(SC2CCCCC2)nc2c1ncn2[C@@H]1O[C@H](CO)[C@@H](O)[C@H]1O`: the Ki in [1] is 2480 nM; in series [2] it was at least 10000 nM; in series [3] it was 139 nM.

On to `Nc1nc(SCCC2CCCCC2)nc2c1ncn2[C@@H]1O[C@H](CO)[C@@H](O)[C@H]1O`, for which the Ki in [2] is 3640 nM; in series [3] it was 400 nM. In series [4], the concentration giving a half-maximal response (EC50) came to 50 nM.

In the case of `CCCSc1nc(N)c2ncn([C@@H]3O[C@H](CO)[C@@H](O)[C@H]3O)c2n1`, the values for the inhibition constant (Ki) in series [1] and in series [3] were 1350 nM and 1270 nM, respectively.

On to `C=CCSc1nc(N)c2ncn([C@@H]3O[C@H](CO)[C@@H](O)[C@H]3O)c2n1`, for which the Ki in series [1] worked out at 1520 nM; in series [2], 6640 nM; in series [3] it was 532 nM.

For `C#CCSc1nc(N)c2ncn([C@@H]3O[C@H](CO)[C@@H](O)[C@H]3O)c2n1`, the Ki is 2900 nM in series [1], 6990 nM in series [2] and 555 nM in series [3].

Consider `Nc1nc(SCC2CCCCC2)nc2c1ncn2[C@@H]1O[C@H](CO)[C@@H](O)[C@H]1O`, for which the inhibition constant (Ki) was determined as 709 nM in series [1] and 1720 nM in series [2].

For the compound `Nc1nc(SCCc2ccccc2)nc2c1ncn2[C@@H]1O[C@H](CO)[C@@H](O)[C@H]1O`, the values for the Ki in [1] and in series [2] were 18.5 nM and 1810 nM, respectively.

Consider `Nc1nc(SCCC2CCCCC2)nc2c1ncn2[C@@H]1O[C@H](COP(=O)(O)O)[C@@H](O)[C@H]1O`, for which the EC50 in series [4] was found to be 5700 nM. The Stability in series [5] turned out to be 85%; in [6], 87.2%; in [7], 89.2%; in series [8], 94.7%; in [9], 95.3%; in series [10], 97.3%. Besides, the Activity in series [11] stood at 15%; in [12] it was 10.8%; in series [13], 5.3%; in series [14] it was 4.7%; in series [15] it was 2.7%; in [16], 12.8%.

Take `Nc1nc(SC2CCCC2)nc2c1ncn2[C@@H]1O[C@H](CO)[C@@H](O)[C@H]1O`: the values for the inhibitory constant (Ki) in series [1], in [2] and in [3] were 793 nM, 10400 nM and 994 nM, respectively.

With `Nc1nc(SCCC2OCCO2)nc2c1ncn2[C@@H]1O[C@H](CO)[C@@H](O)[C@H]1O`, the figures for the Ki in series [1], in series [2] and in series [3] were 1160 nM, 3450 nM and 1140 nM, respectively.

The term Ki denotes a dissociation constant, usually derived from enzyme kinetics or from competition with a known ligand. By EC50 is commonly meant the midpoint of the concentration-response curve.
